High-throughput results deposited in PubChem by Broad Institute.
SIRT5 inh: SIRT5 desuccinylase inhibitors, primary screen, biochemical, fluorescence imaging, single point, set 5; NAD-dependent protein deacylase sirtuin-5, mitochondrial (Homo sapiens), Q9NXA8; Purified SirT5, succinyl-peptide AMC, trypsin-coupled fluorescence; inhibition, % at 15 µM; 330,000 compounds, 1.1% hits; in the data active = inhibition above about 15%
E-sel inducer: E-selectin induction in HUVECs, primary screen, imaging, HUVEC, immunofluorescence imaging, single point. P16581. normalized: neutral wells 0, TNF-alpha wells 100. activation, % at 7.58 µM. 260,000 compounds, 0.37% hits. AID 686992, 2013;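 active = mean E-selectin-positive cell signal at least 10% of the positive control, reached in at least 60% of replicates, without over 20% cell loss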
Target sequence (P16581 whole entry, looked up): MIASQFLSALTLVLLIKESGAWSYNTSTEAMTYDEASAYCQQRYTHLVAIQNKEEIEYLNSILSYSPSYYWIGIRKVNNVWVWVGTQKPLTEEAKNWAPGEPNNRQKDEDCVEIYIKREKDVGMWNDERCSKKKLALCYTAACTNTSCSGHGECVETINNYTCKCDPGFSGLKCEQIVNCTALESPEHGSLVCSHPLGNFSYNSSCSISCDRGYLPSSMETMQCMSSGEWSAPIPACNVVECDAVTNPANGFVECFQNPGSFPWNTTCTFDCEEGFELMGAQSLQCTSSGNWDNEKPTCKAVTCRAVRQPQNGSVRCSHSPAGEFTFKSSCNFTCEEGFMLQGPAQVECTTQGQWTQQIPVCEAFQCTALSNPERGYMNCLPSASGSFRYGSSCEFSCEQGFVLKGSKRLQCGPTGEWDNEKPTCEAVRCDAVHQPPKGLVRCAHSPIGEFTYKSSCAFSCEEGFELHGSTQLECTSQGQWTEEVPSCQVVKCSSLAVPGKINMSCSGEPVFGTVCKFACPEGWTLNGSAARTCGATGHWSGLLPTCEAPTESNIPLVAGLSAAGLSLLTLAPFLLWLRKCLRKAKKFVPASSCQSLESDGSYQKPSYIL
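assay system = HUVEC, human umbilical vein endothelial cells | input = 3,000 HUVEC seeded per well | medium = EGM-2 growth medium on 0.1% gelatin-coated wells | dosing = one compound dose added by pin transfer | signal = immunofluorescence imaging | read-out basis = % PE-positive cells | control set = TNF-alpha, DMSO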
Ecoli rRNA inh: reduced GFP signal of wild-type E. coli, primary screen, bacterial rRNA inhibitor project, GFP/RFP fluorescence, OD600, single point | E. coli WT GFP vs humanized-ribosome RFP mutants, 24 h; hits give low values; DMSO median 0, no signal -100 | 350,000 compounds, 1.6% hits | GFP signal change (wild-type ribosome), % (no concentration beside the values);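 active = significant combined selectivity score with lowered wild-type GFP, culture density cut under 30%, mutant RFP and density less affected; inactive = any of these conditions unmet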
Statin myotox sup: suppressors of statin myotoxicity in C2C12 myotubes, primary screen, cell-based, single point, plate reader; C2C12 myotubes + simvastatin, ATP luminescence, 48 h; scaled: DMSO 0, geranylgeraniol control 100; rescue of ATP level, % at 7.49 µM; 330,000 compounds, 0.78% hits;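 active = mean ATP rescue above about 67%, or every replicate alone reaching that limit, limit read from the data, passing the limit was not always enough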;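 note: myotubes were challenged with 10 µM simvastatin during compound exposure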
FN deposit inh: inhibitors of fibronectin matrix deposition, primary screen, AH1F cells, Alexa488-fibronectin fluorescence, plate reader; AH1F fibroblasts, overnight; inhibition, % at 12.6 µM; 350,000 compounds, 0.086% hits;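 active = mean inhibition across replicates of 30% or more, regardless of how many single replicates reach that level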;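 note: positive control wells lacked labelled fibronectin entirely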
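Assay system: AH1F fibroblasts / Quantity: 10000 cells per well / Medium: DMEM plus 2% serum, read in PBS / Reagent: labelled fibronectin 24 nM / Dosing: single dose, pinned / Times: 1 h cell attachment, overnight exposure to compound and label / Signal: fluorescence, ex 485 nm, em 525 nm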
FGF22 binding: binders of human FGF22 protein, primary screen, FGF22 synaptogenesis inhibitor project, biophysical, thermal shift, single point; 340,000 compounds, 1.5% hits; recombinant FGF22 thermal shift, SYPRO orange fluorescence; percent of sucrose octasulfate shift, DMSO zero; AID 651658, 2012; Fibroblast growth factor 22 (Homo sapiens), Q9HCT0; activity (Tm shift, normalised), % at 9.99 µM;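 active = mean Tm shift, scaled 0 neutral to 100 positive control, at about 1.3% or above, every replicate too, limit read from the data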
* = called active by the depositor; . = no result shown. Compounds with a hit are over-represented: about 4% of the library has one in this group of screens.

SMILES | SIRT5 inh | E-sel inducer | Ecoli rRNA inh | Statin myotox sup | FN deposit inh | FGF22 binding
COc1ccc(S(=O)(=O)N(C)C[C@H]2OCCCC[C@H](C)Oc3ccc(NC(=O)Nc4ccccc4)cc3C(=O)N([C@@H](C)CO)C[C@@H]2C)cc1 | . | 0 | -3 | . | 5 | 0
COc1ccc(-c2nc3n(c(=O)c2C#N)CCCS3)cc1 | . | . | . | -5 | . | .
Cc1sc(NC(=O)c2ccco2)c(C(Nc2ccccn2)c2ccccc2)c1C (centres undefined) | . | . | . | 19 | 3 | .
O=C(C[C@@H]1CC[C@@H](NC(=O)c2ccncc2)[C@H](CO)O1)Nc1ccc(-c2ccccc2)cc1 | -2 | 0 | -3 | . | . | .
Cc1ccc(S(=O)(=O)N(C)C[C@H]2OCc3ccccc3-c3ccccc3C(=O)N([C@H](C)CO)C[C@@H]2C)cc1 | . | . | -6 | . | 14 | .
COc1ccc(CNC(=O)C[C@H]2CC[C@H]3[C@H](COc4ccc(NC(=O)C(C)C)cc4C(=O)N3C)O2)cc1 | . | 0 | -1 | 1 | -11 | .
Cc1ccc(-c2ccc3c(c2)O[C@H](CN(C)Cc2cncnc2)[C@H](C)CN([C@@H](C)CO)S3(=O)=O)cc1 | . | 1 | -11 | -20 | . | .
Cc1noc(NS(=O)(=O)c2ccc(NC(=O)c3cnc4scc(C)n4c3=O)cc2)c1C | 15* | . | -10 | -6 | -2 | 0
CC(C)(c1cc(Br)c(O)c(Br)c1)c1cc(Br)c(O)c(Br)c1 | . | . | -57 | 0 | . | 1.6*
Cc1c2cc(O)c(=O)cc-2oc2cc(O)c(O)cc12 | 29* | . | 2 | 1 | . | 0
COc1ccc2c3c(n(C)c2c1)[C@H](CO)NCC31CCN(Cc2ccc(-c3ccccn3)cc2)CC1 | . | -1 | -7 | . | . | 0
CO[C@H]1CN(C)C(=O)c2cc(NC(=O)Nc3ccc(Cl)c(Cl)c3)ccc2OC[C@@H](C)NC[C@H]1C | 7 | 0 | -5 | -28 | -7 | .
C[C@H](CO)N1C[C@H](C)[C@H](CN(C)C(=O)c2ccc3c(c2)OCO3)Oc2cc(-c3ccccc3)ccc2S1(=O)=O | -7 | 108* | -14 | -19 | . | 0
Cc1ccc(S(=O)(=O)Nc2ccc3c(c2)CC(=O)N([C@@H](C)CO)C[C@H](C)[C@@H](CN(C)S(=O)(=O)c2cccs2)O3)cc1 | 1 | 0 | -3 | 77* | . | 0
Cc1ccc(S(=O)(=O)N[C@@H]2CC[C@H](CCNC(=O)CN3CCOCC3)O[C@@H]2CO)cc1 | -4 | -1 | 2 | -8 | . | 0
CCCCC(=O)Nc1nnc(SCC(=O)NC2CCCC2)s1 | . | . | . | 3 | -1 | .
COC(=O)c1ccccc1OCCOCCOc1cccc2ccc(C)nc12 | -4 | 2 | -28* | . | -3 | 0
Cc1ccc(S(=O)(=O)N2CC[C@H]3[C@H](CO)Nc4ccc(-c5cccc(C(=O)N(C)C)c5)cc4[C@H]32)cc1 | 0 | 0 | -9 | -15 | 31* | 0
CC(O)[C@H]1CN=C(N)N1CC1CCCCC1 (some centres undefined) | 16* | 0 | -2 | -13 | 5 | 0
O=C(CSc1nc2c(cnn2-c2ccccc2)c(=O)[nH]1)N1CCOCC1 | . | . | . | 142* | . | .
CC[C@H](C)[C@H](NC(N)=O)C(=O)NCCc1ccc(OC)cc1 | -4 | 0 | 5 | 12 | -3 | 0
C[C@@H]1CN([C@@H](C)CO)C(=O)c2cccc(NC(=O)Nc3ccccc3)c2O[C@@H]1CN(C)S(=O)(=O)c1ccc(F)cc1 | -2 | 1 | -5 | 74* | . | 0
COc1ccccc1-c1noc(-c2cccs2)n1 | -2 | . | 1 | 224* | . | 0
C[C@@H]1CCCCO[C@@H](CN(C)C(=O)Nc2ccc(F)cc2)[C@@H](C)CN([C@H](C)CO)C(=O)c2cc(NC(=O)Nc3ccc4c(c3)OCO4)ccc2O1 | 0 | 0 | 0 | -12 | 11 | -1
COc1ccccc1-c1cn(CC[C@H]2CC[C@H](NC(=O)CCN3CCCCC3)[C@@H](CO)O2)nn1 | 0 | 0 | 2 | 8 | -5 | 0
SMILES | SIRT5 inh | E-sel inducer | Ecoli rRNA inh | Statin myotox sup | FN deposit inh | FGF22 binding
O=C(Nc1ccccc1F)N[C@@H]1C=C[C@@H](CC(=O)N2CCCCC2)O[C@H]1CO | 0 | 1 | -3 | -4 | 3 | 0
CCN(CC)CC#CCC(O)(c1ccccc1)C1CCCC1 (centres undefined) | 18* | . | 4 | -3 | . | 0
CCC(=O)N1[C@H](CO)[C@@H](c2ccccc2)C12CN(Cc1cccnc1)C2 | -4 | 0 | 3 | . | . | 0
Cc1onc(-c2ccccc2)c1C(=O)NC(C)c1ccccc1 (centres undefined) | 1 | 0 | 5 | . | -2 | 0
O=C(NCCc1ccccc1)[C@H]1[C@H](CO)[C@H]2Cn3c(cccc3=O)[C@@H]1N2Cc1ccccn1 | -6 | -1 | 5 | 14 | . | 0
C=CCc1c(C)nc(-c2ccccc2)nc1N/N=C/c1ccncc1 | -2 | 3 | 6 | . | 2 | 43*
Cc1cc(C(=O)Nc2ccc(C)c(C)c2)n(-c2ccccc2)n1 | 0 | 53* | -2 | 11 | 4 | 0
CCOc1ccc(OCc2ccc(C(=O)N3CCc4ccccc4C3)o2)cc1 | -2 | . | -28* | 8 | . | 0
CCCN1C(=O)c2ccc(C(=O)Nc3cc(C)ccc3O)cc2C1=O | . | . | 7 | 6 | 3 | 0
Cc1cccc(-c2ncc(CN3CCN(CC(C)C)C(CCO)C3)cn2)c1 (centres undefined) | 0 | 0 | . | . | -3 | 43*
Cn1c(=O)c2c(nc(N3CCc4ccccc4C3)n2Cc2ccccc2F)n(C)c1=O | . | . | . | 5 | -11 | .
C[C@@H]1CN([C@@H](C)CO)C(=O)Cc2cc(NC(=O)CCN3CCOCC3)ccc2O[C@@H]1CN(C)C | 3 | . | 1 | 8 | . | 0
CCN1C(=O)[C@@H]2[C@@H](c3ccc(-c4ccc(OC)cc4)cc3)N3CCC[C@@]3(C(=O)OC)[C@@H]2C1=O | 1 | 0 | 1 | 9 | 14 | 44*
CC(=O)OCC1=C(C(=O)O)N2C(=O)C(NC(=O)c3ccc(COc4cccc(Cl)c4Cl)o3)C2SC1 (centres undefined) | 4 | 4 | -26* | 6 | -3 | 0
